This is a sample that favours compounds with a hit; in the whole collection about 3.5% have one here.
RGS4 pot – RGS4 potentiation or activation | HEK293 M3R/inducible RGS4, carbachol calcium flux Fluo4; stronger effect = lower value | B-score at 10 µM | actives 0.92% (n = 310,000) | AID 463111;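 active = B-score of the integrated calcium signal more than 4 SD below the library mean, with starting fluorescence not abnormally high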;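 also: negative B-score means reduced calcium response which marks RGS4 activation or potentiation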
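Assay system: Inducible-RGS4 HEK293 cells carrying M3 receptor | Schedule: Compound preincubation 20 min at room temperature before agonist | Signal: Kinetic calcium fluorescence imaging with Fluo4-AM dye, 2 µM | Read-out basis: B score from integrated fluorescence ratio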
MrgX1 ag – activates human MrgX1 receptor signaling | MrgX1-HEK293 cells, Fluo-4 calcium fluorescence, agonist mode; stronger effect = higher value | Q96LB2 | B-score at 10 µM | actives 0.44% (n = 310,000);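 active = calcium response B-score plate-corrected fluorescence ratio at least 3 library SD, with starting fluorescence B-score inside 5 SD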
Target sequence (Q96LB2 whole entry, looked up): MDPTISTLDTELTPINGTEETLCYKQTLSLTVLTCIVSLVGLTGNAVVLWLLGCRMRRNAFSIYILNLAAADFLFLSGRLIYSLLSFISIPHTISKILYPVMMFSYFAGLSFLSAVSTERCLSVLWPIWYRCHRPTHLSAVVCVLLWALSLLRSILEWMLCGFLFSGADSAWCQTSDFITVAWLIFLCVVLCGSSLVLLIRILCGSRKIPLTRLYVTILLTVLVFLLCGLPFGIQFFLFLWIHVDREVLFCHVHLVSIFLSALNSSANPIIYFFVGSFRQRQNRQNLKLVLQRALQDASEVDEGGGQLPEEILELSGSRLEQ
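Material: MrgX1-expressing HEK293 cells / Dosing: compound as first of three additions / Incubation: overnight seeding, then 1 h dark dye loading / Signal: Fluo-4 NW calcium fluorescence / Evaluation: B-scored fluorescence response ratio / Benchmarks: positive and negative control wells on each plate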
RGS4 inh – human RGS4 inhibition | P49798 | HEK293 M3R/RGS4 inducible, Fluo-4 calcium flux; stronger effect = higher value; triggered by carbachol at its EC20 | B-score at 10 µM | actives 0.45% (n = 310,000);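 active = B-score, a plate-corrected calcium signal, over three deviations above library mean, with baseline fluorescence within five deviations of library mean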;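 also: RGS4 expression induced by doxycycline in cells with stable M3 receptor; B-score is computed from the integrated fluorescence ratio over baseline after carbachol; higher B-score means a larger calcium signal and so more RGS4 inhibition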
Target sequence (P49798 whole entry, looked up): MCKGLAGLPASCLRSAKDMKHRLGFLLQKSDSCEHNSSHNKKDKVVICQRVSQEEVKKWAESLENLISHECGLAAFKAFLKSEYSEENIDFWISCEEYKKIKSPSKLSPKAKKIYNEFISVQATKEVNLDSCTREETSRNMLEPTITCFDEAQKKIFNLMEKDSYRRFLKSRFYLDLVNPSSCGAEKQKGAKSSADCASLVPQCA
MrgX1 allo act – human MrgX1 positive allosteric modulation, primary screen; Q96LB2; MrgX1-HEK293, Fluo-4 calcium flux, FDSS; stronger effect = higher value; B-score at 10 µM; actives 0.63% (n = 310,000);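 active = plate-corrected calcium response at least 3 library SD above typical, normal starting fluorescence, not activating the receptor alone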;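 also: compound read alongside a low EC10 to EC30 dose of BAM8-22 agonist; peak minus trough fluorescence over baseline measured at the second addition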
MrgX1 antagonist – antagonists of human MrgX1 receptor; Q96LB2; MRGX1-HEK293 calcium flux, Fluo-4, BAM8-22 antagonism; stronger effect = lower value; B-score at 10 µM; actives 1.3% (n = 310,000);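 active = calcium-response B-score plate-corrected more than 3 library SD below zero, starting fluorescence within 5 deviations, no agonist response on first addition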;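 also: peak minus trough fluorescence over baseline after final BAM8-22 challenge near maximal dose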
MrgX1 ant reconf – human MrgX1 receptor antagonism, re-confirmation screen; MrgX1-HEK293, BAM8-22 calcium flux, Fluo-4; stronger effect = lower value; remaining BAM8-22 calcium response % of control (stronger effect = lower value), % at 10 µM; AID 602420; actives 19% (n = 2,300); shares compounds with MrgX1 antagonist;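 active = remaining agonist calcium response no higher than 100% minus 3 SD of agonist-only control wells, with starting fluorescence near control levels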;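 also: agonist BAM8-22 given at a near maximal EC90 to ECmax level; peak minus minimum fluorescence divided by baseline after agonist addition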
HEK293 Ca flux – activity in parental HEK293 cells lacking MrgX1. shares compounds with MrgX1 antagonist. Fluo-4 calcium fluorescence, FDSS. fluorescence ratio F(max-min)/F0 at 10 µM. actives 2% (n = 4,000). AID 624111;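 active = duplicate-averaged calcium fluorescence ratio at least three times the standard deviation of buffer wells, a nonspecific response in parental cells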
HEK293 Ca counter – MrgX1 allosteric activator counter-screen hit in parental HEK293 cells; shares compounds with MrgX1 antagonist; parental HEK293 calcium flux, Fluo-4 fluorescence ratio; stronger effect = higher value; fluorescence ratio F(max-min)/F0 at 10 µM; actives 0.4% (n = 4,000); AID 624114;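 active = calcium fluorescence ratio, averaged over duplicates, at least 3 SD of the buffer-well ratio, meaning a nonspecific response in receptor-free cells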;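 also: untransfected parental HEK293 lacking MrgX1 used as counterscreen for MrgX1 allosteric activators; fluorescence change taken during the second addition on a kinetic imager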
HEK293 Ca cntr2 – MrgX1 activator counter-screen hit in parental HEK293 cells | shares compounds with MrgX1 antagonist | Fluo-4 calcium fluorescence (FDSS); stronger effect = higher value | fluorescence ratio F(max-min)/F0 at 10 µM | actives 8.7% (n = 4,000) | AID 624115;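 active = calcium fluorescence ratio at least three times the spread of buffer wells, meaning a non-specific response in parental cells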
A number is an active result; – = inactive; · = not tested or not shown.

SMILES	RGS4 pot	MrgX1 ag	RGS4 inh	MrgX1 allo act	MrgX1 antagonist	MrgX1 ant reconf	HEK293 Ca flux	HEK293 Ca counter	HEK293 Ca cntr2
CCN(C(=O)C1CCCN(c2ncnc3c2nc2n3CCCCC2)C1)c1cccc(Cl)c1 (stereo unspecified)	–	–	–	–	–	·	·	·	·
C[C@H]1CCC(=O)N([C@H](CN=[N+]=[N-])Cc2ccccc2)CC1	–	–	–	–	–	·	·	·	·
Cc1ccc(C(=O)CSc2nnc(-c3snnc3C)n2C2CC2)cc1	–	–	–	–	–	·	·	·	·
O=C(/C=C1\SC(=O)NC1=O)Nc1ccc(C(=O)O)cc1	–	–	–	–	-10.4	–	–	–	–
COC(=O)c1cc2nc(-c3ccccc3)cc(C)n2n1	–	–	–	–	–	·	·	·	·
OCC[C@H]1C[C@H](O)[C@@H](O)[C@@]2(CCc3ccccc3O2)O1	·	–	·	–	–	·	·	·	·
CCOC(=O)c1cnc2ccccc2c1Nc1ccc2c(c1)OCCO2	–	–	–	–	-5.54	–	–	–	–
Cc1sc2nc(-c3cccs3)oc(=O)c2c1C	–	–	–	–	–	·	·	·	·
COCCCn1cnc2c(c1=O)c1nc3ccccc3nc1n2-c1ccc(C)cc1	–	–	–	–	–	·	·	·	·
Cc1ccc2c(c1)CCCN2S(=O)(=O)c1cccc(C(=O)Nc2ccccc2C(=O)O)c1	–	–	–	–	-6.7	67%	–	–	–
COc1ccc2[nH]c(=O)c(CN(c3ccc(C)c(C)c3)S(C)(=O)=O)cc2c1	–	–	–	–	-4.5	–	–	–	–
O=C(NCCc1ccncc1)Nc1cccc(Cl)c1	–	–	–	–	-4.56	–	–	–	–
Cc1onc(-c2ccccc2Cl)c1C(=O)N(C)CC(=O)Nc1ccc(F)c(F)c1F	–	–	–	–	–	·	·	·	·
CCN1CCN(C(=S)Nc2ccc3nc(N4CCN(CC)CC4)cc(C)c3c2)CC1	–	–	–	–	-4.9	–	–	–	–
COc1cccc(NC(=O)C(OC(=O)c2cnc(C)cn2)c2ccccc2)c1 (stereo unspecified)	–	–	–	–	-6.22	–	–	–	–
COc1cccc(OCCCCN2CCCCC2)c1	–	–	–	–	–	·	·	·	·
CC1(C)Cc2nc(N3CCOCC3)c(C#N)cc2CO1	–	–	–	–	-6.13	–	–	–	–
C/C(=N\O)C(=O)Nc1ccccc1	–	–	–	–	–	·	·	·	·
CCOc1ccc(C2C(C#N)=C(N)Oc3cc(C)n(CCN(C)C)c(=O)c32)cc1OCC (stereo unspecified)	–	–	–	–	-4.5	–	–	–	–
Cc1ccc(Cl)c(OCC(=O)Nc2sc(C)c(C)c2C#N)c1	–	–	–	–	-7.9	–	–	–	–
CCC(C)NC(=O)CN1c2cccc3cccc(c23)S1(=O)=O (stereo unspecified)	–	–	–	–	–	·	·	·	·
CCCC(=O)C1=C(N2CCCCC2)CC(C)(C)C(C(=O)OC)C1=O (stereo unspecified)	–	–	–	–	–	·	·	·	·
Cc1ccc(CNC(=O)C2CCC(=O)N(Cc3ccc(Cl)cc3)C2)cc1F (stereo unspecified)	–	–	–	–	–	·	·	·	·
CCOc1ccc(NC(=O)CCN2CCN(S(=O)(=O)c3ccc(F)cc3)CC2)cc1	–	–	–	–	–	·	·	·	·
CC(C)N1C(=O)CCC1C(=O)NCc1ccc(F)cc1Cl (stereo unspecified)	–	–	–	–	–	·	·	·	·
SMILES	RGS4 pot	MrgX1 ag	RGS4 inh	MrgX1 allo act	MrgX1 antagonist	MrgX1 ant reconf	HEK293 Ca flux	HEK293 Ca counter	HEK293 Ca cntr2
CCOc1ccc(-c2csc(NC(=O)CSC3=NC(=O)CN3C(C)=O)n2)c2ccccc12	–	–	–	–	–	·	·	·	·
CCN(Cc1ccccc1)S(=O)(=O)c1ccc2oc(C(=O)O)c(C)c2c1	–	–	–	–	-5.19	–	–	–	–
Cc1ccc(-n2ccnc(SCC(=O)NCCc3ccccc3)c2=O)cc1F	–	–	–	–	-4.6	–	–	–	–
O=C(CCn1cccc1)Nc1ccc(OC(F)(F)F)cc1	–	–	–	–	–	·	·	·	·
O=C(COC(=O)COc1ccccc1)NCCc1ccccc1	–	–	–	–	-5.18	–	–	–	–
CCOC(=O)c1c(-c2ccc(C)cc2)csc1NC1=NS(=O)(=O)c2ccccc21	–	–	–	–	-6.77	–	–	–	–
COc1cc2cc(CN(CCO)S(=O)(=O)c3ccccc3Cl)c(=O)[nH]c2cc1OC	–	–	–	–	-7.74	–	–	–	–
CCC(=O)Nc1nc(-c2ccc3c(c2)CC(C)N3S(C)(=O)=O)cs1 (stereo unspecified)	–	–	–	–	–	·	·	·	·
O=C1C2CCCN2C(c2ccc(Br)cc2)N1c1ccc(F)cc1 (stereo unspecified)	–	–	–	–	-5.71	–	–	–	–
CC(C)N(CC#CCC1(O)c2ccccc2-c2ccccc21)CCO	–	–	–	–	-6	–	–	–	–
COc1ccc(Cc2nnc(SCC(=O)Nc3ccccc3C)n(N)c2=O)cc1	–	–	–	–	–	·	·	·	·
Cc1ccc(Cl)cc1N1CCN(C(=O)c2cc3c(=O)[nH]c4ccccc4c3n2C)CC1	–	–	–	–	-13.9	36.0%	–	–	–
CCC(C)(C)n1nnnc1C(c1cc2cc3c(cc2[nH]c1=O)OCO3)N1CCCCC1 (stereo unspecified)	–	–	–	–	-5.9	–	–	–	–
CSc1nc2ccsc2c(=O)n1-c1ccccn1	–	–	–	–	–	·	·	·	·
CC1CN(C(=O)Nc2ccc(Br)cc2Cl)CC(C)O1 (stereo unspecified)	–	–	–	–	-6.4	–	–	–	–
COc1ccc2nc(C)cc(NCc3ccc(F)cc3)c2c1	–	–	–	–	-8.4	–	–	–	–
O=C(Nc1ccc(OC(F)(F)F)cc1)Oc1ccccc1N1CCCCC1	–	–	–	–	-5.41	–	–	–	–
NC(=O)COC(=O)c1c2c(nc3ccccc13)CCCCC2	–	–	–	–	–	·	·	·	·
COc1ccc(S(=O)(=O)N(C)C)cc1NC(=O)c1ccc(OCC(=O)N2CCOCC2)c(OC)c1	–	–	–	–	–	·	·	·	·
CCCc1c(C(=O)N/N=C/c2cccnc2)nnn1-c1nonc1N	–	–	–	–	–	·	·	·	·
CCOC(=O)CN1C(=O)N[C@@H](c2cccc(C(F)(F)F)c2)[C@@H](C(=O)OC)[C@H]1C	–	–	–	–	-6.1	–	–	–	–
Nc1c(C(=O)NCc2ccco2)c2nc3ccccc3nc2n1CCc1ccccc1F	–	–	–	–	-7.51	–	–	–	–
CC(C)Oc1ccc(C(=O)NCc2ccco2)cc1	–	–	–	–	-5.91	–	–	–	–
O=C(N/N=C/c1c[nH]c2ccccc12)c1cc(-c2ccc(-c3ccccc3)cc2)n[nH]1	–	–	–	–	–	·	·	·	·

High-throughput results as filed in PubChem.
